Data set [1] concerns the target T1, Sodium channel protein type 3 subunit alpha (Homo sapiens, UniProt Q9NY46). The data set can be described thus: Inhibition of human NaV1.3 expressed in HEK cells by electrophysiological method. Type of data set: cell-based.
The target of data set [2] is Sodium channel protein type 1 subunit alpha (Homo sapiens, UniProt P35498). Kind of data set: Inhibition of human NaV1.1.
In data set [3] the target is Sodium channel protein type 2 subunit alpha (Homo sapiens, UniProt Q99250). Kind of data set: Inhibition of human NaV1.2.
Data set [4] concerns the target Sodium channel protein type 9 subunit alpha (Homo sapiens, UniProt Q15858). The data set can be described thus: Inhibition of human NaV1.7.
Data set [5] has as its target Sodium channel protein type 10 subunit alpha (Homo sapiens, UniProt Q9Y5Y9). Kind of data set: Inhibition of human NaV1.8.
A short description of data set [6]: Clearance in human liver microsomes. To be noted: read-out: CLH. Type of data set: ADME, microsome. On the technique in general: Liver microsomes are a subcellular fraction often used to study metabolism.
Data set [7] has as its target CYP2C9 (Homo sapiens, UniProt P11712). The data set can be described thus: Inhibition of CYP2C9 (unknown origin) at 3 uM by high throughput assay relative to control. Type of data set: ADME.
Data set [8] can be described thus: Aqueous solubility of compound. Type of data set: physicochemical. To be noted: buffer.
The test system of data set [9] is MDR1. The data set can be described thus: Efflux ratio of permeability across basolateral to apical over apical to basolateral side in RRCK cells expressing MDR1. As to conditions: dog, MDCK-MDR1. Type of data set: ADME, cell-based, Canis lupus familiaris, MDCKII-LE.
Data set [10] can be described thus: Lipophilicity, log D of the compound. Type of data set: physicochemical. As to conditions: octanol/water.
In data set [11] the target is CYP3A4 (Homo sapiens, UniProt P08684). Kind of data set: Inhibition of CYP3A4 (unknown origin) at 3 uM by high throughput assay relative to control. Type of data set: ADME.
Data set [12] is described as follows: Dissociation constant, pKa of compound. Format: physicochemical.
Data set [13] in a line: Clearance in rat. Type of data set: ADME, organism-based. To be noted: in vivo.
Data set [14] can be described thus: Volume of distribution in rat. Format: ADME, organism-based. As to conditions: in vivo.
The nature of data set [15]: Oral bioavailability in rat. Format: ADME, organism-based. As to conditions: in vivo.
Data set [16] addresses Voltage-gated inwardly rectifying potassium channel KCNH2 (Homo sapiens, UniProt Q12809). Kind of data set: Inhibition of human ERG.
The nature of data set [17]: Elimination half life in rat. Type of data set: ADME, organism-based. To be noted: in vivo, read-out: beta t1/2 (converted).
The nature of data set [18]: Fraction unbound in rat plasma. Format: ADME, cell-free.
A short description of data set [19]: Clearance in rat liver microsomes. Type of data set: ADME, microsome. To be noted: read-out: CLH.
Data set [20] in a line: Clearance in dog liver microsomes. As to conditions: read-out: CLH. Format: ADME, Canis lupus familiaris, microsome.
Data set [21] is described as follows: Clearance in cynomolgus monkey liver microsomes. As to conditions: read-out: CLH. Type of data set: ADME, Macaca fascicularis, microsome.
Data set [22] has as its system Rattus norvegicus. Kind of data set: Prodrug conversion in po dosed rat assessed as formation of N-(3-chloro-4-(trifluoromethoxy)benzyl)-3-fluoro-4-(N-thiazol-2-ylsulfamoyl)benzamide. Type of data set: ADME, organism-based. As to conditions: in vivo.
In data set [23] the test system is Cynomolgus monkey. Kind of data set: Toxicity in cynomolgus monkey assessed as change in heart rate at 30 mg/kg. Format: organism-based, Macaca fascicularis. To be noted: in vivo.
Data set [24] concerns Cynomolgus monkey. Kind of data set: Toxicity in cynomolgus monkey assessed as change in systolic blood pressure at 30 mg/kg. Format: organism-based, Macaca fascicularis. As to conditions: in vivo.
Data set [25] deals with Cynomolgus monkey. Kind of data set: Toxicity in cynomolgus monkey assessed as change in diastolic blood pressure at 30 mg/kg. Format: organism-based, Macaca fascicularis. To be noted: in vivo.
Data set [26] relates to Cynomolgus monkey. Kind of data set: Toxicity in cynomolgus monkey assessed as effect on ECG parameters at 30 mg/kg. Format: organism-based, Macaca fascicularis. As to conditions: in vivo.
Data set [27] concerns Cynomolgus monkey. Kind of data set: Toxicity in cynomolgus monkey assessed as change in left ventricular pressure parameters at 30 mg/kg. Format: organism-based, Macaca fascicularis. To be noted: in vivo.
The test system of data set [28] is Rattus norvegicus. The data set can be described thus: Antipain activity in tibial nerve transection surgery model of rat assessed as reduction of noxious pinch evoked activity at 3 to 10 mg/kg administered as iv bolus dose measured every 15 mins for 30 mins. Type of data set: functional, organism-based. A digest of the protocol:
(§1)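 Rats had tibial nerve transection 2–3 weeks before recording. Under isoflurane anaesthesia (5% in O2) in a stereotaxic frame, body temperature was held at 37 °C and L4-5 spinal segments were exposed by laminectomy. After stable baseline responses, compound was given as an IV bolus, with effects assessed every 15 min for up to 30 min per dose. Treatment was randomised and blinded, and dry blood spots were taken for plasma exposure.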

Data set [29] relates to Rattus norvegicus. The data set can be described thus: Antipain activity in tibial nerve transection surgery model of rat assessed as reduction of innocuous brush evoked activity at 3 to 10 mg/kg administered as iv bolus dose measured every 15 mins for 30 mins. Format: functional, organism-based. A digest of the protocol: as §1
Data set [30] relates to Rattus norvegicus. The data set can be described thus: Antipain activity in tibial nerve transection surgery model of rat assessed as reduction of mechanical punctate stimuli evoked activity at 3 to 10 mg/kg administered as iv bolus dose measured every 15 mins for 30 mins. Type of data set: functional, organism-based. Put shortly:
as §1

The subject of data set [31] is Rattus norvegicus. Kind of data set: Antipain activity in tibial nerve transection surgery model of rat assessed as reduction of heat evoked activity at 3 to 10 mg/kg administered as iv bolus dose measured every 15 mins for 30 mins. Format: functional, organism-based. A digest of the protocol: as §1
Data set [32] concerns the target T1, Sodium channel protein type 3 subunit alpha. The data set can be described thus: Inhibition of NaV1.3 (unknown origin) expressed in HEK293 cells by CC2-DMPE/DiSBAC2(3) dye-based FRET assay. Format: cell-based.

Molecules are shown by their SMILES. Values after ≈ are worked out from the molar mass of the structure shown. Active and inactive are the calls of the source. The calls are words filed in the database; no cut-off is given here.

T1 sequence (Q9NY46 whole entry): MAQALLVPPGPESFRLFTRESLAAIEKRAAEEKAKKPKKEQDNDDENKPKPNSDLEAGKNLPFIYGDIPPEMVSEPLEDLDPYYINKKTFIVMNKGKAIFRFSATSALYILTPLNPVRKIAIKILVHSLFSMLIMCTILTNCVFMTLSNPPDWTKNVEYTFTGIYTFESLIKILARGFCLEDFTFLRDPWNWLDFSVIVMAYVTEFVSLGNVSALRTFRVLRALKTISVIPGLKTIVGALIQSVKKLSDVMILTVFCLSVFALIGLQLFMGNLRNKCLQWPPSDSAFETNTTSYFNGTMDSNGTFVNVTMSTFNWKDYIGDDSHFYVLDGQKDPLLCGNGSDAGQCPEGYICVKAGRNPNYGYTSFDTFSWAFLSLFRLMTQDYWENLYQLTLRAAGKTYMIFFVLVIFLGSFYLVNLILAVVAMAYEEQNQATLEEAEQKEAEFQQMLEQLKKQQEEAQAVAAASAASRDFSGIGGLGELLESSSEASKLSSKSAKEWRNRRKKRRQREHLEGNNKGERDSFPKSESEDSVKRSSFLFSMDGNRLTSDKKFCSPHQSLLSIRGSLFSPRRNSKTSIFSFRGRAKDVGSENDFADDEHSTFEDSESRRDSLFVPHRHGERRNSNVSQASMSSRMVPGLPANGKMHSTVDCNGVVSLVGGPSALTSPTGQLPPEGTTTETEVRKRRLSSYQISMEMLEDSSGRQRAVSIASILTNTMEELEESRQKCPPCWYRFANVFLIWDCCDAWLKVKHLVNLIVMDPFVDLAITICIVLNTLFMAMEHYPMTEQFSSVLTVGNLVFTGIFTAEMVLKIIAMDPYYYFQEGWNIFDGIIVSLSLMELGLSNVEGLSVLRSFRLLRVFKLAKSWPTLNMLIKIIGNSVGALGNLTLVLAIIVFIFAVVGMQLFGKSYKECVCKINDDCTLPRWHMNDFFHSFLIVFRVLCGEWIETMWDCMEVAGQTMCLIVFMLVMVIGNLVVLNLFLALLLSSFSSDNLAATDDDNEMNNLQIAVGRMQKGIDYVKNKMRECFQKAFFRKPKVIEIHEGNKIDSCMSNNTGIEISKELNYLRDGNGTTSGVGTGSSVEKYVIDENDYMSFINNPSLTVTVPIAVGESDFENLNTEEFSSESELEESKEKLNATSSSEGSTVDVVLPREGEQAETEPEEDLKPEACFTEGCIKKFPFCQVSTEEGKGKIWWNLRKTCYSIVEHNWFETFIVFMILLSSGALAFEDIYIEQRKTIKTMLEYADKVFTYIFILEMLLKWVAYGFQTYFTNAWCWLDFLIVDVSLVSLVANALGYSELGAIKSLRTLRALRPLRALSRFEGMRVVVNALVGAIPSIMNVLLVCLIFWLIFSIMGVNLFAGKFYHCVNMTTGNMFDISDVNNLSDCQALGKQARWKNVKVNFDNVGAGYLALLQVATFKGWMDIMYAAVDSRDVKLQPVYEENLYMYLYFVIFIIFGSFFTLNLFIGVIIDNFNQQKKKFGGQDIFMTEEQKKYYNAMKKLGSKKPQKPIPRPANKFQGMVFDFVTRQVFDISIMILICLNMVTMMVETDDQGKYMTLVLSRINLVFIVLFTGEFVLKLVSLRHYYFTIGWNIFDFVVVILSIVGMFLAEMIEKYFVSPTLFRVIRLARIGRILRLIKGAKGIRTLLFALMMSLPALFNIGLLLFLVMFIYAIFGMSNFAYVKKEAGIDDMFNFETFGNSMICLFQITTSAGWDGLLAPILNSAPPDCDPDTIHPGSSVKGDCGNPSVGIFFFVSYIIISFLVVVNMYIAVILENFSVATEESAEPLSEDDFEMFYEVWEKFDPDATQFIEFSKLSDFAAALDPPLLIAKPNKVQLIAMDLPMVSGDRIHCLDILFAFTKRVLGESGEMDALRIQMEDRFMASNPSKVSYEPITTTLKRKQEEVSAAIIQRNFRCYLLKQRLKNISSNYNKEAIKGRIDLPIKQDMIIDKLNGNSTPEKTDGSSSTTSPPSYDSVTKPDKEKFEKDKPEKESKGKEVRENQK
Sequence of Sodium channel protein type 10 subunit alpha (Q9Y5Y9 whole entry): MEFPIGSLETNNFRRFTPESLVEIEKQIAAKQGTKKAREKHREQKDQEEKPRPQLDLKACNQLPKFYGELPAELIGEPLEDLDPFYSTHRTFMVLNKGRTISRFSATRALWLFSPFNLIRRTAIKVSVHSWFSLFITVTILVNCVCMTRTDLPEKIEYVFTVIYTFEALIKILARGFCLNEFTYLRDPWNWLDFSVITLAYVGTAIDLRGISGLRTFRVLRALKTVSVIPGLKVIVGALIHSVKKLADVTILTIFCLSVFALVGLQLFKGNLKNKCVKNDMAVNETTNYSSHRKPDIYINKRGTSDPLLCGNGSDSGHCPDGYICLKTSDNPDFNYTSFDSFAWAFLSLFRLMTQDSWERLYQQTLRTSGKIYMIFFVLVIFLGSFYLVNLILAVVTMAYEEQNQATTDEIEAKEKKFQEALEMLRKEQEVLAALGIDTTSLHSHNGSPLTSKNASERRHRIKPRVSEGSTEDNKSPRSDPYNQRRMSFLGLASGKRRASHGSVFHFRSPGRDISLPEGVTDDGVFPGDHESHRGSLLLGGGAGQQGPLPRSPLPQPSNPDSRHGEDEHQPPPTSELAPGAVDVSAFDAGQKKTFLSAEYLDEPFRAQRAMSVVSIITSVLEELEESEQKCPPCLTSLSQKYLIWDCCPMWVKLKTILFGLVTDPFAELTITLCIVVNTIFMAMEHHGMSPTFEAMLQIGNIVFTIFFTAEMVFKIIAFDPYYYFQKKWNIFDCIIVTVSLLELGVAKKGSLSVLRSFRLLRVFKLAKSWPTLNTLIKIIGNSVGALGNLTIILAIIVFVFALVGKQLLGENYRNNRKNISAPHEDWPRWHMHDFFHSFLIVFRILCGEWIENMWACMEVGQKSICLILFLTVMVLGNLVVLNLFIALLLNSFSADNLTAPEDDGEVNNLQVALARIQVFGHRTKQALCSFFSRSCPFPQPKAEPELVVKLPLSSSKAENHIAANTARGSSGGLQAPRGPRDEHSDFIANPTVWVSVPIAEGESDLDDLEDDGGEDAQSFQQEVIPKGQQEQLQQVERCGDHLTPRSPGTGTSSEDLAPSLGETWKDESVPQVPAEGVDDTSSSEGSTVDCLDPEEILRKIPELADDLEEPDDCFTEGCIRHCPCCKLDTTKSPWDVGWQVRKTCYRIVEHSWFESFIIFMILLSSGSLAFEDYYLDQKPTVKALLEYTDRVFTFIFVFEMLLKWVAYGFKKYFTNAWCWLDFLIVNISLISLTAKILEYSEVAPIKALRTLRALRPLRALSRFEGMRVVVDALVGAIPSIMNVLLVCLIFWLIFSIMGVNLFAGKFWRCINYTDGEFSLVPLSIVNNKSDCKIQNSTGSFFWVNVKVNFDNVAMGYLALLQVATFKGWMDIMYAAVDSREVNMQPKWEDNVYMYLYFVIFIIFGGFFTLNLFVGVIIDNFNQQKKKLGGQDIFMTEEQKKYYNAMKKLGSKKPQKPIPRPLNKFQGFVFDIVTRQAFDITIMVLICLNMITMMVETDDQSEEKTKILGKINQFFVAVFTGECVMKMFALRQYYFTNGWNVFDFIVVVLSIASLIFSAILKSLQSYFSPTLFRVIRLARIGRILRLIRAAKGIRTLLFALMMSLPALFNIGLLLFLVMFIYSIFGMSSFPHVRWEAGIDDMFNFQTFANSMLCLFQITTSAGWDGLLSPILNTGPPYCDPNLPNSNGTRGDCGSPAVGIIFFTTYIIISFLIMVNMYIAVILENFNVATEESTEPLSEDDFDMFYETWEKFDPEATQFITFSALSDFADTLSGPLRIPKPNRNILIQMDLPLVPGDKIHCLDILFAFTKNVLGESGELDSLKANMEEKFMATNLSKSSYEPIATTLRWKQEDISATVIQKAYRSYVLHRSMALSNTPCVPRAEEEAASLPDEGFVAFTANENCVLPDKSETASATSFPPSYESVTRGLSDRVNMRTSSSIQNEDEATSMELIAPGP
Sequence of Voltage-gated inwardly rectifying potassium channel KCNH2 (Q12809 whole entry): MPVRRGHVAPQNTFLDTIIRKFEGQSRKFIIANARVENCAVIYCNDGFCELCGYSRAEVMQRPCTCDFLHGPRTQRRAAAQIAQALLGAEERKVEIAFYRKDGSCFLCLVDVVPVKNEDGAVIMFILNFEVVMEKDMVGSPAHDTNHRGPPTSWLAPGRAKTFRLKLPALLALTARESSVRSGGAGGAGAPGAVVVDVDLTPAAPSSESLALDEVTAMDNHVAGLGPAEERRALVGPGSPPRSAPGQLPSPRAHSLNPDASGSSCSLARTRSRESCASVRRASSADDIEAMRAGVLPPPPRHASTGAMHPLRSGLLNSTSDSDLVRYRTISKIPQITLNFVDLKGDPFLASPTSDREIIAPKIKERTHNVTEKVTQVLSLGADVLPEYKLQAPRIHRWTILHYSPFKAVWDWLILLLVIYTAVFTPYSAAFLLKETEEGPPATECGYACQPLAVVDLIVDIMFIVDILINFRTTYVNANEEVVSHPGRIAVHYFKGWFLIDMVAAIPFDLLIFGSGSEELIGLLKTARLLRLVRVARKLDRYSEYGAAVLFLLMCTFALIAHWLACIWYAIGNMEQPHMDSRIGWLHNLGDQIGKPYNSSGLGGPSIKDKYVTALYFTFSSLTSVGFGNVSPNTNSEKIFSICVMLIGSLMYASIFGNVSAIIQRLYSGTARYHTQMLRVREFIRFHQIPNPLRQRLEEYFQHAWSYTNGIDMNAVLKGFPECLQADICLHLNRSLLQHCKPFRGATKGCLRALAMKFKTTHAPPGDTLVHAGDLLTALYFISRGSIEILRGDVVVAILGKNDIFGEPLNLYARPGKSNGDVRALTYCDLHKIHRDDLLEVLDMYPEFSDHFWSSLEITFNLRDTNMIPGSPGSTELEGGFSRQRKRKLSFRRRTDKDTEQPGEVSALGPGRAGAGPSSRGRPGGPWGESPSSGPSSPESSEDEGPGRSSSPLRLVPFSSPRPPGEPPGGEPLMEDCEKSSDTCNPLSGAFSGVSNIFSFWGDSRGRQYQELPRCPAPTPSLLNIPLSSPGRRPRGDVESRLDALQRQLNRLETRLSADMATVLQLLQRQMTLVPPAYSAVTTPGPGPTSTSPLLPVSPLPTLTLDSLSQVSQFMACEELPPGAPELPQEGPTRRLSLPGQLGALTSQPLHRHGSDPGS

For `O=S(=O)(Nc1ncns1)c1ccc(OCc2ccc(OC(F)(F)F)c(Cl)c2)cc1`, the IC50 is 22 nM in data set [1]; 455 nM in [2]; 2760 nM in data set [3]; 5100 nM in data set [4]; 15100 nM in [5]; more than 10000 nM in data set [16]. For the same compound, the microsomal CLint in data set [6] is 15 µL/min/mg; in data set [19], less than 14 µL/min/mg; in data set [20], less than 18 µL/min/mg; in [21], less than 32 µL/min/mg. In addition, the inhibition at 3 µM in [7] came to 85%; in data set [11], 75%. Besides, the concentration in solution in data set [8] (solubility) was 99 µM (≈ 46.1 µg/mL). In addition, in data set [9], the efflux ratio stood at 1. Also, in data set [10], the logD worked out at 2.65. The same compound had a pKa in data set [12] of 4.1. The clearance in [13] worked out at 2 mL/min/kg. Besides, in data set [14], the distribution volume (Vd) was determined as 1 L/kg. Further, the bioavailability in [15] was determined as 73%. Besides, in data set [17], the half-life was 7 h. The fraction unbound in [18] was 0.00024.

Consider `O=C(NCc1ccc(OC(F)(F)F)c(Cl)c1)c1ccc(S(=O)(=O)/N=c2\sccn2COP(=O)(O)O)c(F)c1`, for which the Drug metabolism result in [22] is recorded as “Metabolite_Detected”. Further, the Activity entry in [23], in [24], in data set [25], in data set [26] and in [27] was “Non-Toxic” throughout. The result in [28] was Active. The outcome in data set [29], in [30] and in [31] was inactive.

For the compound `O=C1[C@@H](N2CC[C@H](c3cc(Cl)cc(Cl)c3)C2)CCN1c1ccc(S(=O)(=O)Nc2nccs2)cc1`, the IC50 in data set [32] was less than 2000 nM.

The IC50 is the point on the concentration scale where inhibition reaches its midpoint. For orientation: inhibition means the drop in the measured response relative to a control, in per cent. Broadly, the solubility is the concentration that dissolves in the medium under given conditions. Broadly, the efflux ratio is a quotient of directional permeabilities that is used to spot active efflux. In general, logD refers to the decadic logarithm of the distribution of all forms, ionised or not, between an organic phase and buffer at a given pH. What is called pKa is the negative logarithm of the acid dissociation constant. For orientation: clearance means the volume of plasma or blood freed of the substance per unit of time. By Vd is commonly meant a proportionality between amount in the body and measured concentration, not a real space. The bioavailability is the share of a dose that reaches the circulation, judged against a reference dose that is usually intravenous. For orientation: fraction unbound means the share of the substance not bound to proteins or other matrix.

These data come from ChEMBL document CHEMBL4257443, “The discovery of a potent Nav1.3 inhibitor with good oral pharmacokinetics” (Medchemcomm, 2017).
